Experiments:
Tubulin (Homo sapiens) [1] = biological target: T1, Tubulin (Homo sapiens) (UniProt P68371+Q9H4B7+P0DPH7+P68366+Q13509+Q71U36+P04350+Q3ZCM7+P07437+P68363+Q9BQE3+Q6PEY2+Q13885+Q9BVA1+Q9BUF5); assay: Activation of tubulin (unknown origin) polymerization at 10 uM; format: protein-complex assay
Outline: (§1)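 Purified brain tubulin (kit), final 3.0 mg/mL, in 80.0 mM PIPES sesquisodium pH 6.9, 2.0 mM MgCl2, 0.5 mM EGTA, 1 mM GTP, 10.2% glycerol; components prewarmed to 37 °C, reaction started by adding tubulin. A340 read each minute for 1 h. Single-point % stimulation used 10 μM compound; EC50 from 3.75, 7.5, 15, 30, 60 μM.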

[2] = Cytotoxicity against human QGY cells after 48 hrs by MTT assay; format: functional, cell-based
Outline: (§2)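 Log-phase cells (40000–50000 cells/mL) grown in DMEM with 10% fetal calf serum (5% CO2, 37 °C) and exposed 48 h to five concentrations, 3–5 replicates. Read-out was MTT with absorbance at 570 nm; IC50 reported as mean ± SD of three independent experiments. Resistant A549 and HeLa sublines were made by stepwise paclitaxel selection; resistance index = IC50(resistant)/IC50(sensitive).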

A549 [3] = assay: Cytotoxicity against human A549 cells after 48 hrs by MTT assay; format: functional, cell-based; outline: as §2
HeLa = assay: Cytotoxicity against human HeLa cells after 48 hrs by MTT assay; format: functional, cell-based; outline: as §2
K562 = assay: Cytotoxicity against human K562 cells after 48 hrs by MTT assay; format: functional, cell-based; outline: as §2
SW480 = assay: Cytotoxicity against human SW480 cells after 48 hrs by MTT assay; format: functional, cell-based; outline: as §2
Tubulin = assay: (§3) Activation of tubulin (unknown origin) polymerization; format: protein-complex assay, Homo sapiens; outline: as §1
A549 [4] = assay: Cytotoxicity against paclitaxel-resistant human A549 cells after 48 hrs by MTT assay; format: functional, cell-based; details: A549, 48 h; outline: as §2
Mus musculus = assay: Toxicity in human A549 cells xenografted BALB/c nude mouse assessed as change in body weight at 30 mg/kg, ig; format: organism-based; set-up: dose 30 mg/kg, route intragastric; details: in vivo, po
Outline: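 Male BALB/c nude mice, 5 weeks old (18–20 g), implanted subcutaneously in the right armpit with A549 tumor fragments (3 mm3). On day 13, at 100–200 mm3, daily intragastric dosing began: 100 or 500 mg/kg test compound, or 30 mg/kg paclitaxel, in Tween-80 diluted with saline. Vehicle given ip. Tumor volume and body weight followed; n = 6; inhibition rate at day 16.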

Tubulin (Homo sapiens) [5] = biological target: T1, Tubulin (Homo sapiens); assay: as §3; format: protein-complex assay; outline: as §1

Row | SMILES | Activity (Tubulin (Homo sapiens) [1]) [%] | IC50 ([2]; Homo sapiens, QGY, 48 h) [µM] | IC50 (A549 [3]; Homo sapiens, A549, 48 h) [µM] | IC50 (HeLa; Homo sapiens, HeLa, 48 h) [µM] | IC50 (K562; Homo sapiens, K562, 48 h) [µM] | IC50 (SW480; Homo sapiens, SW480, 48 h) [µM] | other results
1 | CCOC(=O)C1(C(=O)Nc2ccc(OC)cc2)CC1c1cc(OC)c(OC)c(OC)c1 (cis isomer) | 25 |  |  |  |  |  | 
2 | CCOC(=O)C1(C(=O)Nc2ccc(F)cc2)CC1c1cc(OC)c(OC)c(OC)c1 (trans isomer) | 7.9 |  |  |  |  |  | 
3 | COc1cc([C@@H]2C[C@]2(CO)C(=O)Nc2ccccc2)cc(OC)c1OC | 31.5 | 51.3 | 24.1 | 32 | > 100 | 33.3 | EC50 (Tubulin): 14.3 µM
4 | CCOC(=O)C1(C(=O)NCCc2ccc(F)cc2)CC1c1cc(OC)c(OC)c(OC)c1 (cis isomer) [listing 1 of 2 here] | 40.8 |  |  |  |  |  | 
5 | CC(=O)O[C@H]1C(=O)[C@@]2(C)[C@H]([C@H](OC(=O)c3ccccc3)[C@]3(O)C[C@H](OC(=O)[C@H](O)[C@@H](NC(=O)c4ccccc4)c4ccccc4)C(C)=C1C3(C)C)[C@]1(OC(C)=O)CO[C@@H]1C[C@@H]2O [PACLITAXEL] | 245 | 0.0113 | 0.0082 |  | 0.0157 | 0.0121 | IC50 (A549 [4]): 1.04 µM; Activity (Mus musculus): Toxic; EC50 (Tubulin): 1.23 µM
6 | CCOC(=O)C1(C(=O)NCc2ccc(OC)cc2)CC1c1cc(OC)c(OC)c(OC)c1 (trans isomer) | 50 |  |  |  |  |  | 
7 | COc1cc([C@@H]2C[C@@]2(CO)C(=O)NCc2ccc(C)cc2)cc(OC)c1OC |  | 58.7 | 46.3 | 41.2 | > 100 | 76.3 | 
8 | COc1cc([C@@H]2C[C@@]2(CO)C(=O)Nc2ccccc2Cl)cc(OC)c1OC |  | 24.5 | 11.4 | 13.3 | 18.4 | 10.7 | 
9 | CCOC(=O)C1(C(=O)Nc2ccc(F)cc2)CC1c1cc(OC)c(OC)c(OC)c1 (cis isomer) |  |  | 22.4 | 62.4 | 63.7 | 46.7 | IC50 ([2]; qgy): 79.1 µM
10 | CCOC(=O)C1(C(=O)NCCc2ccc(F)cc2)CC1c1cc(OC)c(OC)c(OC)c1 (cis isomer) [listing 2 of 2 here] |  | > 100 |  | 58.1 | > 100 | 75.1 | IC50 (A549 [3]; a549): 49.3 µM
11 | CCOC(=O)C1(C(=O)Nc2ccccc2Cl)CC1c1cc(OC)c(OC)c(OC)c1 (stereo in doubt; cis) |  | 36.1 | 18 |  |  |  | IC50 (HeLa; hela): 22.1 µM; IC50 (K562; k562): 41.4 µM; IC50 (SW480; sw480): 27.2 µM
12 | COc1cc([C@H]2C[C@@]2(CO)C(=O)Nc2ccccc2)cc(OC)c1OC |  | > 100 | > 100 | > 100 | > 100 | > 100 | 
13 | CCOC(=O)[C@]1(C(=O)Nc2ccccc2)C[C@@H]1c1cc(OC)c(OC)c(OC)c1 |  | 38.1 | 21.3 | > 100 | > 100 | 31.7 | 
14 | CCOC(=O)[C@]1(C(=O)Nc2ccccc2Cl)C[C@H]1c1cc(OC)c(OC)c(OC)c1 | 28.6 | 28 | 13.4 | 42.4 | 20.7 | 25.6 | EC50 (Tubulin): 16.9 µM
15 | CCOC(=O)[C@@]1(C(=O)Nc2ccccc2)C[C@H]1c1cc(OC)c(OC)c(OC)c1 |  | 48.7 | 65.9 | > 100 | > 100 | > 100 | 
16 | CCOC(=O)[C@]1(C(=O)NCc2ccc(C)cc2)C[C@H]1c1cc(OC)c(OC)c(OC)c1 | 79.3 | 32.1 | 13.3 | 28.5 | > 100 | 36.4 | Activity (Tubulin (Homo sapiens) [5]): Dose-dependent effect; EC50 (Tubulin): 5.83 µM
17 | CCOC(=O)C1(C(=O)Nc2ccccc2)CC1c1cc(OC)c(OC)c(OC)c1 (cis isomer) | 23.2 |  |  |  |  |  | 
18 | CCOC(=O)C1(C(=O)Nc2ccccc2[N+](=O)[O-])CC1c1cc(OC)c(OC)c(OC)c1 (stereo in doubt) |  | 54.1 | 24.5 | 40.2 | 56.3 | 34.1 | 
19 | CCOC(=O)C1(C(=O)NCCc2cccc(F)c2)CC1c1cc(OC)c(OC)c(OC)c1 (trans isomer) |  |  |  |  |  |  | IC50 ([2]; qgy): > 100 µM; IC50 (A549 [3]; a549): 64.3 µM; IC50 (HeLa; hela): 58.2 µM; IC50 (K562; k562): > 100 µM; IC50 (SW480; sw480): 79.3 µM
20 | CCOC(=O)[C@@]1(C(=O)Nc2ccccc2Cl)C[C@@H]1c1cc(OC)c(OC)c(OC)c1 |  | > 100 | 29 | > 100 | 49.4 | 46.7 | 
21 | CCOC(=O)[C@@]1(C(=O)Nc2ccccc2)C[C@@H]1c1cc(OC)c(OC)c(OC)c1 |  | > 100 | > 100 | > 100 | > 100 | > 100 | 
22 | CCOC(=O)C1(C(=O)NCc2ccc(C)cc2)CC1c1cc(OC)c(OC)c(OC)c1 (cis isomer) |  |  | 18.7 | 33.2 | > 100 |  | IC50 ([2]; qgy): > 100 µM; IC50 (SW480; sw480): 29 µM
23 | CCOC(=O)C1(C(=O)NCc2ccc(F)cc2)CC1c1cc(OC)c(OC)c(OC)c1 (trans isomer) |  |  |  |  |  |  | IC50 ([2]; qgy): > 100 µM; IC50 (A549 [3]; a549): 34.1 µM; IC50 (HeLa; hela): 27.8 µM; IC50 (K562; k562): 43.1 µM; IC50 (SW480; sw480): 28.4 µM
24 | CCOC(=O)C1(C(=O)Nc2cccc(Cl)c2)CC1c1cc(OC)c(OC)c(OC)c1 (stereo in doubt; cis) | 50 |  |  |  |  |  | 
25 | COc1cc([C@H]2C[C@@]2(CO)C(=O)Nc2ccccc2Cl)cc(OC)c1OC |  | > 100 | > 100 | > 100 | > 100 | > 100 | 
